Here are results for 1 molecule from article PMC6130785 (ACS Omega, 2018).

What is called IC50 is the concentration that inhibits the measured activity by half. The term Kd denotes the equilibrium constant for the complex coming apart. Read a high Kd as a looser complex.

Test [1] deals with T1, PIKFYVE (Homo sapiens, UniProt Q9Y2I7). Briefly: PIKFYVE inhibition assay. The class given is biochemical.
In test [2] the target is T1, PIKFYVE. The experiment in a line: Lipid kinase competition assay. The class given is binding. The following applies: Table 2 / Figure 3 compound series, standard dose-response curve. An outline of the steps: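 Competition binding: biotinylated kinase-specific control ligand on streptavidin magnetic beads formed affinity resin. DNA-tagged PIKFYVE, liganded beads and test compound were combined. Bound kinase was eluted and quantified by qPCR of its DNA tag. Kinase amount was plotted against test compound concentration, and Kd was fitted to a standard dose–response curve using the Hill equation.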

T1 sequence (Q9Y2I7 whole entry): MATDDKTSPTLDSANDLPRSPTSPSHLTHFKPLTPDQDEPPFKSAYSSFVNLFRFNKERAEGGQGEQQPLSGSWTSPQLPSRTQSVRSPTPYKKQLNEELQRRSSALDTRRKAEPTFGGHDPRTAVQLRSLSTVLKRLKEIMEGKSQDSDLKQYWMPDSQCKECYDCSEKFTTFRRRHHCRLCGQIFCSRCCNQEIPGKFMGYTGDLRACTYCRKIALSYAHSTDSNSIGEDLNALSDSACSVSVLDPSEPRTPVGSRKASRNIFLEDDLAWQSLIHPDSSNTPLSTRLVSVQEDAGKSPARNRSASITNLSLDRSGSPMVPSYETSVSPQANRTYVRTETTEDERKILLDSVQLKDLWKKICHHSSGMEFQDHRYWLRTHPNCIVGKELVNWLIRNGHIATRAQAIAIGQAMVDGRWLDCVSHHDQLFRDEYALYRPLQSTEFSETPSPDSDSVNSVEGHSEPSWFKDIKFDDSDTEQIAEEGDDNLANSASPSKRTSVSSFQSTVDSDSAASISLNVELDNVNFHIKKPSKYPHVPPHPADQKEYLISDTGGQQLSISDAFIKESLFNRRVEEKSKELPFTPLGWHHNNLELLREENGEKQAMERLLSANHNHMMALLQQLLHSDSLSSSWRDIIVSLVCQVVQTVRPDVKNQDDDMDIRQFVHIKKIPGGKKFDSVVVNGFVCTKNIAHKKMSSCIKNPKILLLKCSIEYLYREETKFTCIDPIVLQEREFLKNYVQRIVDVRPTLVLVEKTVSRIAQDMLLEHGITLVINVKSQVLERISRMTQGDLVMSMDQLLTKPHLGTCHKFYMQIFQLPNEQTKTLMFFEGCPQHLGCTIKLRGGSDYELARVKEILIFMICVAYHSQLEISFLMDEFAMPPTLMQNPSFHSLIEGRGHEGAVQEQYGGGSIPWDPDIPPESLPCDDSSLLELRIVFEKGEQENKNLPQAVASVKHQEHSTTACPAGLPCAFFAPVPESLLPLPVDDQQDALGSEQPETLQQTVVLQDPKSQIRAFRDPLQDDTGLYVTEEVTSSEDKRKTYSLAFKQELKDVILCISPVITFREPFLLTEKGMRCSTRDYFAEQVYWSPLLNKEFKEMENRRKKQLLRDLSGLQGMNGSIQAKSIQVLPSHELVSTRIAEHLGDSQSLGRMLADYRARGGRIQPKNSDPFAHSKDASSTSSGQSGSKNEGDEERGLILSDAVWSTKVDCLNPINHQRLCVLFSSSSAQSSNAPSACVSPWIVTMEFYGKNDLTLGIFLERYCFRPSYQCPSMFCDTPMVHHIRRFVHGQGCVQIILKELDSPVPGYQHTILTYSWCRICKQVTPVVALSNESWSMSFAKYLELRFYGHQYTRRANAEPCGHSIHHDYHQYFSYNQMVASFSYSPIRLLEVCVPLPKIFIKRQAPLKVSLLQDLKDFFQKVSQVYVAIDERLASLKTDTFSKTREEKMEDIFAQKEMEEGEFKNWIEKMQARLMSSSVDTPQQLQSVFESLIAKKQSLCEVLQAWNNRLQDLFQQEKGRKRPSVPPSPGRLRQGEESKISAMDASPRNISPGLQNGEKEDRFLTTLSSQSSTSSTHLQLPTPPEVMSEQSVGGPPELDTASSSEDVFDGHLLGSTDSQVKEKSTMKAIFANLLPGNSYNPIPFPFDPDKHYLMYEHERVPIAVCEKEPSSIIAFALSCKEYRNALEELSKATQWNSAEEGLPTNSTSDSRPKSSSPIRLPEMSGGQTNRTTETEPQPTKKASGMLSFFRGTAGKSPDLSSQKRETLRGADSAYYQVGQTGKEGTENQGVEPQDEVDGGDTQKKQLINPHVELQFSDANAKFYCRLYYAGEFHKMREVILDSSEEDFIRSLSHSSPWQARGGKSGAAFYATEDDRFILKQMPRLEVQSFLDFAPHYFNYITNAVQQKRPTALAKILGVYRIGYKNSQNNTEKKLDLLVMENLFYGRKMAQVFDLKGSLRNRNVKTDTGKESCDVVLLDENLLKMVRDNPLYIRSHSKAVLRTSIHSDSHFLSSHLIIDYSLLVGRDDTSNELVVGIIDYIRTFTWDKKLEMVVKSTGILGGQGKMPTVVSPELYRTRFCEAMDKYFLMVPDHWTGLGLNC

`CCOC(=O)c1[nH]c2ccc(OC)cc2c1/C=C/C(=O)c1ccncc1` [2l, (E)-Ethyl 5-Methoxy-3-(3-oxo-3-(pyridin-4-yl)prop-1-en-1-yl)-[1H]-indole-2-carboxylate]: the IC50 in test [1] is 0.446 µM. This molecule returned a dissociation constant (Kd) in test [2] above 0.5 µM.
